# Assay results from different studies.
# Compare with care: the assays were run in different laboratories.
# MTNR1B: Melatonin receptor type 1B (MTNR1B, Homo sapiens, UniProt P49286)
# HTR1B: 5-hydroxytryptamine receptor 1B (HTR1B, Homo sapiens, UniProt P28222)
Compound,target,test,conditions,quantity,result
Cc1cc2nc3c(=O)[nH]c(=O)nc-3n(C[C@H](O)[C@H](O)[C@H](O)COP(=O)(O)OP(=O)(O)OC[C@H]3O[C@@H](n4cnc5c(N)ncnc54)[C@H](O)[C@@H]3O)c2cc1C,"Protein PRRC2C (Homo sapiens, UniProt Q9Y520)",binding,lysate,Kd,23700 nM
C[C@H](C(=O)N[C@@H]1COc2ccccc2[C@H]1S(C)(=O)=O)c1ccc(F)cc1,"Metabotropic glutamate receptor 7 (GRM7, Homo sapiens, UniProt Q14831)","cAMP, agonist, luciferase",,EC50,28 nM
CCC(=O)NC1Cc2ccccc2C(c2ccccc2)C1 (centres unmarked),MTNR1B,"GTPγS binding, agonist, radiometric",cell membranes,EC50,1.58 nM
CC(C)c1ccc(CNc2cccc(-c3nnc[nH]3)c2)cc1,MTNR1B,cell-free assay,,Ki,3720 nM
CCCCN1CCC(COC(=O)c2ccc(N)c(OCF)c2)CC1,HTR1B,"cell-free assay, radioligand",,Ki,> 10000 nM
C=C1CC[C@@H]2[C@](C)(CO)[C@H](O)CC[C@@]2(C)[C@@H]1CCC1=CCOC1=O,"UDP-glucuronosyltransferase 2B7 (UGT2B7, Homo sapiens, UniProt P16662)","enzyme activity, inhibitor",pH 7.4,Ki,1500 nM
O=C(NCCc1cccc2ccccc12)C1CCC1,MTNR1B,"ligand displacement, radioligand",cell membranes,Ki,~100 nM
O=C1c2ccccc2CCN1CCCCN1CCN(c2cccc(Cl)c2Cl)CC1,HTR1B,"ligand displacement, radioligand",,Ki,73 nM
CCc1ccc2scc(CCNC(C)=O)c2c1,MTNR1B,"cAMP, agonist, TR-FRET",,EC50,39.8 nM
O=C(O)CC[C@@H](O)C(=O)O,"Protein phosphatase 3 catalytic subunit alpha (PPP3CA, Homo sapiens, UniProt Q08209)","binding, SPR",,Kd,~67000 nM
COc1ccc2c(c1)C(=O)C1(CCc3ccccc31)O2 (centres unmarked),"Peptidyl-prolyl cis-trans isomerase NIMA-interacting 1 (PIN1, Homo sapiens, UniProt Q13526)","enzyme activity, inhibitor",,Ki,77000 nM
Cc1cc(Nc2cc3ncccc3c(N[C@@H]3C[C@H]4CC[C@@H](C3)N4CCC#N)n2)n[nH]1,"Cyclin-dependent kinase 7 (CDK7, Homo sapiens, UniProt P50613)","binding, competition with immobilised ligand",,Kd,860 nM
COCC(CNC(C)=O)c1cccc2ccc(OC)cc12 (centres unmarked),MTNR1B,"β-arrestin recruitment, agonist",,EC50,3.09 nM
C=CC(=O)Nc1cccc(CN2C(=O)N(c3c(Cl)c(OC)cc(OC)c3Cl)Cc3cnc(NCCCCN(CC)CC)nc32)c1,"Mitogen-activated protein kinase 7 (MAPK7, Homo sapiens, UniProt Q13164)","binding, competition with immobilised ligand",,Kd,160 nM
